Test results reported in ChEMBL document CHEMBL1139885, “De novo parallel design, synthesis and evaluation of inhibitors against the reverse transcriptase of human immunodeficiency virus type-1 and drug-resistant variants” (J Med Chem, 2007).
pIC50: −log10 of the molar value. Activity calls are given as the source filed them. The calls are words filed in the database; no cut-off is given here.

Key:
[1] = target: T1, Human immunodeficiency virus type 1 reverse transcriptase (Human immunodeficiency virus 1, UniProt Q72547); assay: Inhibition of DNA polymerase activity of HIV1 reverse transcriptase
[2] = Inhibition of RNase H activity of HIV1 reverse transcriptase; set-up: species or system Human immunodeficiency virus 1
Procedure, shortened: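 FRET assay: RT (6 nM) with fluorescein-RNA/DNA-dabcyl hybrid substrate, 1 mM DTT, ± inhibitor; fluorescence read after 30 min at 37 °C. Triplicates; IC50 interpolated from dose-response curves.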

[3] = Cytotoxicity against Jurkat cells by XTT assay; format: cell-based; details: human
Procedure, shortened: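 Jurkat cells; XTT read-out, absorbance 450 nm with 620 nm reference. CC50 = concentration reducing viability by 50% versus inhibitor-free control.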

[4] = target: Human immunodeficiency virus type 1 reverse transcriptase (Human immunodeficiency virus 1) (UniProt Q72547); assay: Inhibition of reverse transcriptase binding to DNA assessed as formation of RT-DNA complex by gel mobility shift assay
Procedure, shortened: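 RT 1.5 pmol preincubated 10 min at 4 °C with compound at 250 and 625 µM final. Then 0.12 pmol 5'-32P-labeled 54-nt duplex DNA added, in 10 mM HEPES, 30 mM ammonium sulfate, 0.25 mM DTT, 0.1 mg/mL BSA, pH 8.0; 10 min 32 °C. Run on nondenaturing 6.5% polyacrylamide gel, TBE, 4 °C; autoradiography.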

[5] = target: T1, Human immunodeficiency virus type 1 reverse transcriptase; assay: Inhibition of HIV1 wild type p66/p51 reverse transcriptase
Procedure, shortened: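 BH-10-derived p66/p51 RT, C-terminal His6 on p66, expressed in bacteria, Ni-NTA then cation exchange purified. Substrate mix: 50 µg/mL poly(rA)·oligo(dT)12-18, 50 µM dTTP, [3H]dTTP; 30 min 37 °C.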

[6] = Inhibition of drug-resistant reverse transcriptase […] mutant; set-up: species or system Human immunodeficiency virus 1
[7] = Inhibition of drug-resistant reverse transcriptase L100I-K103 mutant; set-up: species or system Human immunodeficiency virus 1
Procedure, shortened: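 p66/p66 homodimer HIV-1 RT double mutant (His-tagged, E. coli-expressed, Ni-NTA purified). DNA polymerase activity: [3H]dTTP incorporation into poly(rA)n·oligo(dT)12-18. DMSO serial dilutions of inhibitor plus 14 ng RT in Tris-HCl pH 7.5/KCl/MgCl2, 10 min on ice, then substrate added, 30 min at 37 °C, scintillation counting. IC50 from a four-parameter logistic fit, from at least two experiments.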

[8] = test system: Human immunodeficiency virus 1; assay: Inhibition of DNA polymerase activity of reverse transcriptase pre-incubated with drug assessed as impairment of primer elongation by DNA polymerase primer-extension assay
Procedure, shortened: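 Primer extension: 5′-32P-labelled 15-mer primed on circular φX174am3 template (4 nM T/P). RT (1.6 nM) preincubated 30 min on ice, with inhibitor before T/P addition, or with T/P for 5 min before inhibitor. Buffer 6.6 mM Tris-HCl pH 8.0, 4 mM DTT, 6 mM MgCl2, 33 mM NaCl, BSA, 20 µM each dNTP. Run 30 min at 37 °C; products resolved on gel and viewed by autoradiography.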

| SMILES | pIC50 [1] | pIC50 [2] | CC50 [3] [µM] | other results |
| --- | --- | --- | --- | --- |
| NC(=O)c1[nH]cnc1-c1cccc(Cl)c1 | 4.10 | < 3.51 | > 312 |  |
| NC(=O)c1scnc1-c1ccccc1 | 3.55 |  |  |  |
| NC(=O)CC(=O)c1cccc(Cl)c1 | < 3.51 |  |  |  |
| NC(=O)c1sc(N)nc1-c1cccc(-c2ccccc2)c1 | 4.23 | 3.60 | 244 |  |
| NC(=O)CC(=O)c1cccc(-c2ccccc2)c1 | < 3.51 |  |  |  |
| C[C@@H]1CC=C2[C@@H](CCC[C@@]2(C)CC[C@@]2(C)C3=CCCC(C)(C)[C@H]3CC[C@@H]2C)[C@]1(C)Cc1cc(OS(=O)(=O)O)ccc1OS(=O)(=O)O |  |  |  | Activity [4]: Active |
| CCOP(=O)(OCC)Oc1cccc(C(=O)CC#N)c1 | 4.19 | 3.95 | > 312 |  |
| N#CCC(=O)c1ccc(Cl)c(Br)c1 | < 3.51 |  |  |  |
| N#CCC(=O)c1cccc(C(=O)c2ccccc2)c1 | 5.01 | 4.01 | 251 |  |
| N#CCC(=O)c1cccc(Cl)c1 | 5.39 | 4.55 | > 312 |  |
| NC(=O)c1scnc1-c1cccc(C(=O)c2ccccc2)c1 | 4.79 | 4.11 | > 312 |  |
| NC(=O)c1[nH]cnc1-c1cccc(C(=O)c2ccccc2)c1 | < 3.51 |  |  |  |
| N#CCC(=O)c1cccc(-c2ccccc2)c1 | 4.48 | 4.08 | 233 |  |
| NC(=O)c1[nH]cnc1-c1cccc(-c2ccccc2)c1 | < 3.51 |  |  |  |
| NC(=O)c1sc(N)nc1-c1cccc(Cl)c1 | 4.26 | < 3.51 | > 312 |  |
| NC(=O)CC(=O)c1cccc(I)c1 | 4.53 | < 3.51 | > 312 |  |
| NC(=O)c1[nH]cnc1-c1ccc(Cl)c(Br)c1 | 5.00 | 4.39 | 213 | Activity [4]: inactive; pIC50 [5]: 5.00; pIC50 [6]: 4.58; pIC50 [7]: 4.70 |
| Cc1ccnc2c1NC(=O)c1cccnc1N2C1CC1 |  |  |  | Activity [4]: inactive; Activity [8]: Active |
| NC(=O)c1sc(N)nc1-c1ccc(Cl)c(Br)c1 | 3.93 |  |  |  |
| NC(=O)c1scnc1-c1ccc(Cl)c(Br)c1 | 4.06 |  |  |  |
| NC(=O)c1sc(N)nc1-c1cccc(I)c1 | 3.90 |  |  |  |
| NC(=O)c1sc(N)nc1-c1ccccc1 | 4.09 | < 3.51 | > 312 |  |
| NC(=O)c1sc(N)nc1-c1cccc(C(=O)c2ccccc2)c1 | 4.36 | < 3.51 | > 312 |  |
| NC(=O)c1[nH]cnc1-c1ccccc1 | 3.52 |  |  |  |
| N#CCC(=O)c1cccc(I)c1 | < 3.51 |  |  |  |
| NC(=O)CC(=O)c1cccc(C(=O)c2ccccc2)c1 | < 3.51 |  |  |  |
| N#CCC(=O)Cc1cccc(I)c1 | 5.46 | 4.70 | 247 | Activity [4]: inactive; Activity [8]: Active; pIC50 [5]: 5.46; pIC50 [6]: 5.00; pIC50 [7]: 5.03 |
| NC(=O)c1scnc1-c1cccc(-c2ccccc2)c1 | < 3.51 |  |  |  |
| NC(=O)c1scnc1-c1cccc(I)c1 | < 3.51 |  |  |  |
